The values below come from ChEMBL document CHEMBL1140872, “Discovery of a potent and selective inhibitor for human carbonyl reductase 1 from propionate scanning applied to the macrolide zearalenone” (Bioorg Med Chem, 2009).

Test [1] addresses T1, Carbonyl reductase [NADPH] 3 (Homo sapiens) (UniProt O75828).
T1 sequence (whole entry): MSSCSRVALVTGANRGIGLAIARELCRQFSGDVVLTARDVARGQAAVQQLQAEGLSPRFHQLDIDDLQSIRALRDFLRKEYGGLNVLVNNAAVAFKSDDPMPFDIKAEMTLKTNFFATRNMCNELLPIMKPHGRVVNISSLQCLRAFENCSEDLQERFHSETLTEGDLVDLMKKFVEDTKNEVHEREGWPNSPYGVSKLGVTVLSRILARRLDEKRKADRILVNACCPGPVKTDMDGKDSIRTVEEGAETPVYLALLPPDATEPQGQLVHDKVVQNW
The test can be described thus: Binding affinity to human recombinant carbonyl reductase 3 expressed in Escherichia coli assessed as thermal shift by differential scanning fluorimetry in presence of NADPH. An outline of the steps:
(§1)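 Thermal-shift (DSF) binding assay with purified recombinant catalytic domains or proteins carrying an N- or C-terminal His6 tag or GST fusion. Purity was >95% by SDS/PAGE and identity was confirmed by MS. Protein was at 2 µM final in 10 mM HEPES pH 7.5 and 150 mM NaCl. Tm shift is reported, with 2 °C as the threshold for binding.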

Test [2] concerns the target T2, Mitogen-activated protein kinase kinase kinase 5 (Homo sapiens) (UniProt Q99683).
T2 sequence (whole entry): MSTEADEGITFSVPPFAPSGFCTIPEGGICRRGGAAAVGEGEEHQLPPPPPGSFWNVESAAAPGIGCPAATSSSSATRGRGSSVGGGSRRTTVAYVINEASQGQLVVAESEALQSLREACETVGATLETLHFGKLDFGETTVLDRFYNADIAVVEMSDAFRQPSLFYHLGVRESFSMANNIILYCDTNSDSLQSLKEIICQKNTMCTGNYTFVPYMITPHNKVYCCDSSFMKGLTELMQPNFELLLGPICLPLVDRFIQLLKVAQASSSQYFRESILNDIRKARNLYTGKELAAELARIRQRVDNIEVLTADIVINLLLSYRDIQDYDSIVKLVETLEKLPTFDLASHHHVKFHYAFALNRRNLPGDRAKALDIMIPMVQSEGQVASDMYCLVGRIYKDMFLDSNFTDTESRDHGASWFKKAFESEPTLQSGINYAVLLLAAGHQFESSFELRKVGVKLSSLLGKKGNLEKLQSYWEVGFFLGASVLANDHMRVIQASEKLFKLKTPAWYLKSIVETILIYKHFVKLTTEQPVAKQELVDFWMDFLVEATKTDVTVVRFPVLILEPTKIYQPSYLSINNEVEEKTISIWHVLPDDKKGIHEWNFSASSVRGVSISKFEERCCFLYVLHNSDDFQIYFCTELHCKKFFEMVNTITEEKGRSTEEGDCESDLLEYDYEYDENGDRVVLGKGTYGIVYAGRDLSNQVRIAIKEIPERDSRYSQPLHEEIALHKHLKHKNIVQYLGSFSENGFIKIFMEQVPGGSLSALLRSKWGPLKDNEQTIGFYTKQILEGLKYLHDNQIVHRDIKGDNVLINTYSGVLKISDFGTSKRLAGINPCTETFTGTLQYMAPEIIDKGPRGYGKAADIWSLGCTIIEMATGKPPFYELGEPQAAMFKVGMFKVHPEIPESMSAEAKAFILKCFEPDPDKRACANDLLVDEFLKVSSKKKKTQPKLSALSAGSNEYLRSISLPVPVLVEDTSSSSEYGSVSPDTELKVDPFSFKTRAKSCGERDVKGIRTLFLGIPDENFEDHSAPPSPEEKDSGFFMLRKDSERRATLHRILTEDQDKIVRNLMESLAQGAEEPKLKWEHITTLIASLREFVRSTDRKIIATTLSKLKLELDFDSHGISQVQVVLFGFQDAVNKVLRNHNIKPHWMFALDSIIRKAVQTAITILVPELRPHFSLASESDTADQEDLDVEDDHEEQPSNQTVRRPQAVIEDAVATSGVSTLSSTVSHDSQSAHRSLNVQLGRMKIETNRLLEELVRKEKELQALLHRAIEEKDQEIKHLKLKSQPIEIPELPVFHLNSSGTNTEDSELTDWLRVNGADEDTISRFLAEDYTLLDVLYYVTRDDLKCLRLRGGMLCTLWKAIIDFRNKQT
The experiment in a line: Binding affinity to human recombinant MAP3K5 expressed in Escherichia coli assessed as thermal shift by differential scanning fluorimetry. In a few lines: as §1
On the technique in general: In DSF a fluorescence change marks the thermal transition of the protein.

The target of test [3] is Serine/threonine-protein kinase pim-3 (Homo sapiens) (UniProt Q86V86). The test can be described thus: Binding affinity to human recombinant PIM3 expressed in Escherichia coli assessed as thermal shift by differential scanning fluorimetry. An outline of the steps:
as §1

Test [4] concerns the target T3, Serine/threonine-protein kinase 3 (Homo sapiens) (UniProt Q13188).
T3 sequence (whole entry): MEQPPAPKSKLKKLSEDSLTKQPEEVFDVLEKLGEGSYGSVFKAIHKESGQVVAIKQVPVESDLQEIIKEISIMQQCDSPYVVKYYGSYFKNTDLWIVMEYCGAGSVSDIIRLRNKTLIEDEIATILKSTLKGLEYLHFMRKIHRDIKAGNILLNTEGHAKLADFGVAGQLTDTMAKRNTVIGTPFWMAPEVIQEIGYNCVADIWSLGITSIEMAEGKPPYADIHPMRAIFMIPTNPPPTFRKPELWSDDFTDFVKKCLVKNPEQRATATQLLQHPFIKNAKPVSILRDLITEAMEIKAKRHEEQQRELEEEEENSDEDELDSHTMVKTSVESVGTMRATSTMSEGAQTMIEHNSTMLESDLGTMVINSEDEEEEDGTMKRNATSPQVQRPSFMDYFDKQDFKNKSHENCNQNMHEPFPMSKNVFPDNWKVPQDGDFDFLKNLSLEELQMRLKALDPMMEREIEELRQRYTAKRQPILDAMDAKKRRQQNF
The test can be described thus: Binding affinity to human recombinant STK3 expressed in Escherichia coli assessed as thermal shift by differential scanning fluorimetry. An outline of the steps: as §1

The target of test [5] is Serine/threonine-protein kinase pim-1 (Homo sapiens) (UniProt P11309). The experiment in a line: Binding affinity to human recombinant PIM1 expressed in Escherichia coli assessed as thermal shift by differential scanning fluorimetry. An outline of the steps:
as §1

Serine/threonine-protein kinase pim-1 (Homo sapiens), sequence (P11309 whole entry, looked up): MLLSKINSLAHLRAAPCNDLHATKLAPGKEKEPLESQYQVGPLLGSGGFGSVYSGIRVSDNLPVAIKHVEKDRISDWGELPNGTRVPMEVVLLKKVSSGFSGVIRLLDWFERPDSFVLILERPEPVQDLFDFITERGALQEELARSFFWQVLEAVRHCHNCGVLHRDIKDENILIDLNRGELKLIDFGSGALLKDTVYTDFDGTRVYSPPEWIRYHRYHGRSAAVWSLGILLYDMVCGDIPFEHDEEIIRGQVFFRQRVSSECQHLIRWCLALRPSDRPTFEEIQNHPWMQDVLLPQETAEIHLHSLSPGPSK

What is called Tm is the temperature at the midpoint of the melting transition. Consider `COc1cc2c(c(OC)c1)C(=O)O[C@@H](C)CCC[C@@H](O)[C@@H](C)CC/C=C/2`, for which the Tm in test [1], in test [2], in test [3], in test [4] and in test [5] was < 2 °C each time.

In the case of `C[C@@H]1C[C@H]2O[C@@H]2/C=C\C=C\C(=O)Cc2c(Cl)c(O)cc(O)c2C(=O)O1` [RADICICOL], the Tm in test [1], in test [2], in test [3], in test [4] and in test [5] was < 2 °C throughout.

As for `COc1cc(O)c2c(c1)/C=C/CC[C@H](C)C(=O)CCC[C@H](C)OC2=O`, the midpoint of thermal melting (Tm) in test [1], in test [2], in test [3], in test [4] and in test [5] was < 2 °C each time.

For `COc1cc2c(c(OC)c1)C(=O)O[C@@H](C)CCCC(=O)[C@@H](C)CC/C=C/2`, the Tm in test [1], in test [2], in test [3], in test [4] and in test [5] was < 2 °C in each case.

Consider `C[C@H]1CCCC(=O)CCC/C=C/c2cc(O)cc(O)c2C(=O)O1`, for which the Tm in test [1] is < 2 °C; in test [2] it was < 2 °C; in test [3], < 2 °C; in test [4] it was < 2 °C; in test [5] it was 3 °C.

`COC1=C2C[C@@H](C)C[C@H](OC)[C@H](O)[C@@H](C)/C=C(\C)[C@H](OC(N)=O)[C@@H](OC)/C=C\C=C(/C)C(=O)NC(=CC1=O)C2=O`: the Tm in test [1], in test [2], in test [3], in test [4] and in test [5] was < 2 °C in each case.

For the compound `C[C@H]1CCCC(=O)[C@@H](C)CC/C=C/c2cc(O)cc(O)c2C(=O)O1`, the Tm is < 2 °C in test [1]; < 2 °C in test [2]; < 2 °C in test [3]; < 2 °C in test [4]; 2.2 °C in test [5].
